Measured values reported in ChEMBL document CHEMBL4814043, “Optimization of a urea-containing series of nicotinamide phosphoribosyltransferase (NAMPT) activators” (Bioorg Med Chem Lett, 2021).
In brackets after ≈: the same amount, converted by molar mass. One block for each compound: values may come before it. Activity calls are given as the source filed them. The calls are words filed in the database; no cut-off is given here.

What was measured:
[1] = biological target: T1, Nicotinamide phosphoribosyltransferase (Homo sapiens, UniProt P43490); assay: Activation of human NAMPT
Target sequence in this assay (P43490 whole entry): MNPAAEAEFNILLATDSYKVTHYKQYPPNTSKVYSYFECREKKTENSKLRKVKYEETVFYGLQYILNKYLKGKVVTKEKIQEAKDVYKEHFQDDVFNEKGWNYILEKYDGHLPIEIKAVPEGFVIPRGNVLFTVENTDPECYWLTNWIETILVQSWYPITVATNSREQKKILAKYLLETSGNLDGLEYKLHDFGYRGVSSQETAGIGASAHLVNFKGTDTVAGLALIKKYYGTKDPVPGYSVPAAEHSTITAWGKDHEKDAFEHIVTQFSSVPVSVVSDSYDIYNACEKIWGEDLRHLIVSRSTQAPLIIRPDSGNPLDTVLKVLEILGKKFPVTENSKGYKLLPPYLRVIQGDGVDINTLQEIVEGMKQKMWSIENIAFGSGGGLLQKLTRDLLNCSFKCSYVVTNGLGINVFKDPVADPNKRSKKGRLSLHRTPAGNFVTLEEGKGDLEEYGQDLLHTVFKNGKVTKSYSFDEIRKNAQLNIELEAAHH

[2] = Plasma clearance in mouse at 1 mg/kg, iv; assay type: ADME, organism-based
[3] = Volume of distribution in mouse at 1 mg/kg, iv; assay type: ADME, organism-based; details: in vivo
[4] = Cmax in mouse at 10 mg/kg, po; assay type: ADME, organism-based; design: route oral, dose 10 mg/kg; details: in vivo
[5] = AUC in mouse at 10 mg/kg, po; assay type: ADME, organism-based; design: dose 10 mg/kg; details: in vivo
[6] = Half life in mouse at 10 mg/kg, po; assay type: ADME, organism-based; details: in vivo
[7] = Oral bioavailability in mouse at 10 mg/kg; assay type: ADME, organism-based; details: in vivo
[8] = 1-Octanol/PBS buffer distribution coefficient, log D of the compound at pH 7.4; assay type: physicochemical
Outline: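 Partitioning measured between 1-octanol and phosphate-buffered saline at pH 7.4.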

[9] = Permeability of compound at pH 5 by PAMPA assay; assay type: ADME; details: read-out: permeability
[10] = Permeability of compound at pH 7.4 by PAMPA assay; assay type: ADME; details: read-out: permeability
[11] = Solubility of compound at pH 1.2; assay type: physicochemical; details: buffer
[12] = Solubility of compound at pH 6.8; assay type: physicochemical; details: buffer
[13] = Metabolic stability in human liver microsomes assessed as parent compound remaining at 1 uM measured after 30 mins; assay type: ADME, Microsome; details: read-out: Stabilty
Outline: (§1)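 Compound at 1 µM incubated with human or mouse microsomes for 30 min; read-out is percent parent remaining.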

[14] = Metabolic stability in mouse liver microsomes assessed as parent compound remaining at 1 uM measured after 30 mins; assay type: ADME, Microsome; details: read-out: Stabilty; outline: as §1
[15] = biological target: T2, CYP1A2 (Homo sapiens, UniProt P05177); assay: Inhibition of CYP1A2 (unknown origin) at 10 uM measured after 10 mins; assay type: ADME
T2 sequence (P05177 whole entry): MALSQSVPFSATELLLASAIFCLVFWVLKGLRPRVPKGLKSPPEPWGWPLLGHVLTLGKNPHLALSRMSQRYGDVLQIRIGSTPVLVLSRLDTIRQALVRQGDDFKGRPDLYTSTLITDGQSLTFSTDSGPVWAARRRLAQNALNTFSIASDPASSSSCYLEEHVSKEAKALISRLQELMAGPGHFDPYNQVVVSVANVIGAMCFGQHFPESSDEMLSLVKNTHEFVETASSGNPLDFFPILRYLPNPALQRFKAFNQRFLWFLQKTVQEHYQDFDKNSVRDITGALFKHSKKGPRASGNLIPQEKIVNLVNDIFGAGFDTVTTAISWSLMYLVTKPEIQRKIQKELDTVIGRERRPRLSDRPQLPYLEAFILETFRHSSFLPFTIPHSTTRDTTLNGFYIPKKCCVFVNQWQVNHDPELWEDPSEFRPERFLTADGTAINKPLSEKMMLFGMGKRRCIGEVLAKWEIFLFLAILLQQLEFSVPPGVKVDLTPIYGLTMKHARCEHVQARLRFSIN
Outline: (§2)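 Each CYP isoform (1A2, 2C9, 2D6, 3A4) reacted with compound at 10 µM for 10 min; value reported as percent inhibition.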

[16] = biological target: CYP2C9 (Homo sapiens, UniProt P11712); assay: Inhibition of CYP2C9 (unknown origin) at 10 uM measured after 10 mins; assay type: ADME; outline: as §2
Chain of CYP2C9 (P11712 whole entry): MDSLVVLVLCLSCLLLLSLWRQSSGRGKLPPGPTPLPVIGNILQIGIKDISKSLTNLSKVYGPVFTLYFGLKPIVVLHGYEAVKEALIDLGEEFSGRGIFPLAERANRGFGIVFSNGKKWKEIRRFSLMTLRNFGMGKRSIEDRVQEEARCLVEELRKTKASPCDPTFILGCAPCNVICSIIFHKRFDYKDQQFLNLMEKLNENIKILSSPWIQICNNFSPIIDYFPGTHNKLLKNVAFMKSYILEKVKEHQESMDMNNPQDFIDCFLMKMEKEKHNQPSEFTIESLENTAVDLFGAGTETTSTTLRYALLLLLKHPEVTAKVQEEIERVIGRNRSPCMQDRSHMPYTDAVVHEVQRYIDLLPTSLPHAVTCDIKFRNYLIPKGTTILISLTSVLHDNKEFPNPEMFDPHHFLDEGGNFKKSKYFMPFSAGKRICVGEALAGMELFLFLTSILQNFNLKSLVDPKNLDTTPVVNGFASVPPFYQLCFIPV

[17] = biological target: CYP2D6 (Homo sapiens, UniProt P10635); assay: Inhibition of CYP2D6 (unknown origin) at 10 uM measured after 10 mins; assay type: ADME; outline: as §2
Chain of CYP2D6 (P10635 whole entry): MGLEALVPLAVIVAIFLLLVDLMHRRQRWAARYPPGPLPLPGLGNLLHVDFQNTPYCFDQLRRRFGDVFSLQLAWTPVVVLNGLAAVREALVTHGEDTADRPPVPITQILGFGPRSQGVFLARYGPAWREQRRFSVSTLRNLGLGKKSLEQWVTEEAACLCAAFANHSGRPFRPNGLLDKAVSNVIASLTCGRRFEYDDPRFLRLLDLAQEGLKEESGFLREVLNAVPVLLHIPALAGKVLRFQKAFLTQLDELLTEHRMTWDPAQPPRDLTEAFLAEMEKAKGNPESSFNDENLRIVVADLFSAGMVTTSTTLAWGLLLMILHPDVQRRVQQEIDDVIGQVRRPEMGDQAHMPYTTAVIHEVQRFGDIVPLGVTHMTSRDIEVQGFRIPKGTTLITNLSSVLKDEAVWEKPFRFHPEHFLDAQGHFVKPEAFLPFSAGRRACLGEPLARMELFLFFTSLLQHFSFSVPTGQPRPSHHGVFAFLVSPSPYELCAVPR

[18] = biological target: CYP3A4 (Homo sapiens, UniProt P08684); assay: Inhibition of CYP3A4 (unknown origin) at 10 uM measured after 10 mins; assay type: ADME; outline: as §2
Chain of CYP3A4 (P08684 whole entry): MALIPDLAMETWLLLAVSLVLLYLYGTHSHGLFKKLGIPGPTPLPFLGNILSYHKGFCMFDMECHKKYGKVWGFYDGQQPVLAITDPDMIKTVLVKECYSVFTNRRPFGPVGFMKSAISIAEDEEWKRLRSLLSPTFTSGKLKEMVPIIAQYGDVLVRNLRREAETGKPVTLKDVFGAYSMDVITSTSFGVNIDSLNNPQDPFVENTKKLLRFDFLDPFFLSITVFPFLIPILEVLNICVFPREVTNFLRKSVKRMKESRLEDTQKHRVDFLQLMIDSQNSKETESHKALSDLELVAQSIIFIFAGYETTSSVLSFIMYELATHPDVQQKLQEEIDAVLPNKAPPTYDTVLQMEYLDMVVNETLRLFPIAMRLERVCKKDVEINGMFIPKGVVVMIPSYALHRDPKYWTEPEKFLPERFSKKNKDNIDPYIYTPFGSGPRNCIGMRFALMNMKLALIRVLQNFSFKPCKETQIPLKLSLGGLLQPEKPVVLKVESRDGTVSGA

[19] = biological target: T1, Nicotinamide phosphoribosyltransferase; assay: Activation of NAMPT in human A549 cells assessed as increase in NAD+ level at 10 uM incubated for 4 hrs by LC-MS/MS analysis; assay type: cell-based; details: filed as activator
Outline: (§3)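 A549 cells exposed to 10 µM compound or DMSO vehicle for 4 hr, then harvested; NMN and NAD+ quantified by LC-MS/MS and normalized to cell protein; significance vs. vehicle control by P value.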
Target sequence in this assay (P43490 whole entry, looked up): as the sequence (P43490 whole entry) above

[20] = biological target: T1, Nicotinamide phosphoribosyltransferase; assay: Activation of NAMPT in human A549 cells assessed as increase in NMN level at 10 uM incubated for 4 hrs by LC-MS/MS analysis; assay type: cell-based; details: filed as activator; outline: as §3
Target sequence in this assay (P43490 whole entry, looked up): as the sequence (P43490 whole entry) above

SMILES: CNS(=O)(=O)c1ccc(NC(=O)NCc2ccncc2)cc1
- EC50 [1]: 3230 nM

SMILES: CCOC(=O)c1ccc(NC(=O)NCc2cc[nH]n2)cc1
- EC50 [1]: 69000 nM

SMILES: CN(C)S(=O)(=O)c1ccc(NC(=O)NCc2ccncc2)cc1
- EC50 [1]: 3110 nM

SMILES: CCOC(=O)c1ccc(CC(=O)NCc2ccncc2)cc1
- EC50 [1]: > 100000 nM

SMILES: CCOC(=O)c1ccc(NC(=O)NCc2cocn2)cc1
- EC50 [1]: 27600 nM

SMILES: CCOC(=O)c1ccc(NC(=O)NCc2ccncn2)cc1
- EC50 [1]: 13600 nM

SMILES: CCOC(=O)c1ccc(NC(=O)OCc2ccncc2)cc1
- EC50 [1]: 10800 nM

SMILES: CCOC(=O)c1ccc(NC(=O)NCc2c[nH]nn2)cc1
- EC50 [1]: 7750 nM

SMILES: CCOC(=O)c1ccc(NC(=O)CCc2ccncc2)cc1
- EC50 [1]: 15900 nM

SMILES: CCOC(=O)c1ccc(N(C)C(=O)NCc2ccncc2)cc1
- EC50 [1]: > 100000 nM

SMILES: CN(Cc1ccccc1)S(=O)(=O)c1ccc(NC(=O)NCc2ccncc2)cc1
- clearance [2]: 43 mL/min/kg
- Vd [3]: 1.37 L/kg
- Cmax [4]: 4950 ng/mL
- AUC [5]: 4510 ng·h/mL
- half-life [6]: 0.6 h
- bioavailability [7]: > 100%

SMILES: CCOC(=O)c1ccc(NC(=S)NCc2ccncc2)cc1
- EC50 [1]: 9770 nM

SMILES: O=C(NCc1cnco1)Nc1ccc(S(=O)(=O)c2cccc(OC(F)(F)F)c2)cc1
- clearance [2]: 4 mL/min/kg
- Vd [3]: 0.58 L/kg
- Cmax [4]: 15300 ng/mL
- AUC [5]: 45200 ng·h/mL
- half-life [6]: 2.3 h
- bioavailability [7]: > 100%

SMILES: CCOC(=O)c1ccc(NC(=O)NCc2ccnnc2)cc1
- EC50 [1]: > 100000 nM

SMILES: CCOC(=O)c1ccc(N/C(=N\C#N)NCc2ccncc2)cc1
- EC50 [1]: 41400 nM

SMILES: CCOC(=O)c1ccc(NC(=O)N(C)Cc2ccncc2)cc1
- EC50 [1]: > 100000 nM

Other lines, results leading:

- EC50 [1]: 123 nM
SMILES: CN(C1CCCC1)S(=O)(=O)c1ccc(NC(=O)NCc2ccncc2)cc1

- EC50 [1]: 102 nM
SMILES: O=C(NCc1ccncc1)Nc1ccc(S(=O)(=O)NCc2ccccc2)cc1

- EC50 [1]: 85 nM
SMILES: O=C(NCc1ccncc1)Nc1ccc(S(=O)(=O)c2ccccc2)cc1

- EC50 [1]: 1850 nM
SMILES: CCOC(=O)c1ccc(NC(=O)NCc2cn[nH]c2)cc1

- EC50 [1]: 1370 nM
SMILES: CCOC(=O)c1ccc(NC(=O)NCc2ccccc2)cc1

- EC50 [1]: 279 nM
SMILES: O=C(NCc1ccncc1)Nc1ccc(S(=O)(=O)N2CC3CCC(C2)O3)cc1

- EC50 [1]: 142 nM
- clearance [2]: 20 mL/min/kg
- Vd [3]: 0.6 L/kg
- Cmax [4]: 7860 ng/mL
- AUC [5]: 4270 ng·h/mL
- half-life [6]: 1 h
- bioavailability [7]: 47%
SMILES: O=C(NCc1ccncc1)Nc1ccc(S(=O)(=O)N2CCc3ccccc3C2)cc1

- EC50 [1]: 410 nM
SMILES: O=C(NCc1ccncc1)Nc1ccc(S(=O)(=O)Nc2ccccc2)cc1

- EC50 [1]: 126 nM
SMILES: O=C(NCc1ccncc1)Nc1ccc(S(=O)(=O)c2ccc(Cl)cc2)cc1

- EC50 [1]: 77 nM
SMILES: O=C(NCc1cnco1)Nc1ccc(S(=O)(=O)c2ccccc2)cc1

- EC50 [1]: 2280 nM
SMILES: CCOC(=O)c1ccc(NC(=O)NC(C)c2ccncc2)cc1 (stereo not given)

- EC50 [1]: 28 nM
- clearance [2]: 8 mL/min/kg
- Vd [3]: 1.12 L/kg
- Cmax [4]: 2230 ng/mL
- AUC [5]: 9340 ng·h/mL
- half-life [6]: 2.5 h
- bioavailability [7]: 45%
SMILES: O=C(NCc1cn[nH]c1)Nc1ccc(S(=O)(=O)c2ccccc2)cc1

- EC50 [1]: 23 nM
- clearance [2]: 3 mL/min/kg
- Vd [3]: 0.61 L/kg
- Cmax [4]: 9550 ng/mL
- AUC [5]: 54500 ng·h/mL
- half-life [6]: 3.2 h
- bioavailability [7]: 80%
- logD [8]: 3.1
- Papp [9]: < 0.01 ×10⁻⁶ cm/s
- Papp [10]: 0.04 ×10⁻⁶ cm/s
- solubility [11]: 110 µg/mL (≈ 281 µM)
- solubility [12]: 8.5 µg/mL (≈ 21.7 µM)
- remaining at 0.5 h, 1 µM [13]: 87%
- remaining at 0.5 h, 1 µM [14]: 18%
- inhibition at 10 min, 10 µM [15]: 65%
- inhibition at 10 min, 10 µM [16]: 96%
- inhibition at 10 min, 10 µM [17]: 95%
- inhibition at 10 min, 10 µM [18]: 0%
- Activity [19]: Active
- Activity [20]: Active
SMILES: O=C(NCc1cn[nH]c1)Nc1ccc(S(=O)(=O)c2ccc(Cl)cc2)cc1
